Laboratory results: the array DNA melting data of Ke et al. (doi:10.1101/2024.01.08.574731)

Columns and labels:
[1] = melting temperature; fluorescence melt of hairpins on a sequencing array, two-state fit, raised by 9.35 °C to match UV melts; conditions: sodium 0.088 M
Procedure, shortened: (§1)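 To match UV melts, fitted temperatures were raised by 9.35 °C. These fits were bootstrapped two-state models that gave melting temperature and folding enthalpy, combined by inverse variance over four replicates. The input was normalised Cy3 fluorescence of library hairpins with annealed Cy3 and quencher oligos on a sequenced MiSeq flow cell, imaged in 50 mM Na-HEPES pH 8.0, 25 mM NaCl in 2.5 °C steps up to 60 °C.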

[2] = folding enthalpy; higher = less favourable; fluorescence melt of hairpins on a sequencing array, two-state fit; conditions: sodium 0.088 M
Procedure, shortened: as §1

Row | Sequence | Tm [1] [°C] | folding enthalpy [2] [kcal/mol]
1 | GATCCGTAGCGGATC ((((((...)))))) | 56 | -35.6
2 | GGGCTGGGAAACTAGCCC (((((.(....).))))) | 58.1 | -45.3
3 | GGGATCGCGAAAGCGCCC (((..(((....)))))) | 40.6 | -13.8
4 | GACACAGGAAACTGTATC ((.((((....)))).)) | 28.3 | -14.1
5 | GCTTGACGAAAGTCAGC (((.(((....)))))) | 55.6 | -23.5
6 | GTCCACGGAAACATGGAC (((((.(....).))))) | 43.2 | -25.5
7 | GGTATCACGAAAGTGACC (((..(((....)))))) | 30 | -9.93
8 | GTGCGCCGAAAGGCACAC (((.(((....))).))) | 63.7 | -29
9 | GCCCACGGAAACGCGGAC (.((.((....)).)).) | 32.8 | -18.4
10 | GACCCGCGAAAGCGAGTC (((.(((....))).))) | 55.7 | -26.7
11 | GCCCTGCGAAAGCGGTGC ((.(.((....)).).)) | 48 | -20.2
12 | GATCTGCCTGCAGATC ((((((....)))))) | 62.6 | -43.3
13 | GTGTCAGAAATGACAC ((((((....)))))) | 56.4 | -35.9
14 | GAAGGAGGAAACCCCTTC (((((.(....).))))) | 36.9 | -31.3
15 | GATCGTGTTTACGATC ((((((....)))))) | 57.5 | -41.4
16 | GCCCGGTCGAAAGACGGC (((..(((....)))))) | 51.7 | -18.1
17 | GAACAACGAAAGTTATTC (((.(((....))).))) | 30.1 | -18.4
18 | GCTACCGAAAGGTTAGC ((((((....))).))) | 52.7 | -28
19 | GTCTCGTCGAAAGACGAC (((..(((....)))))) | 37 | -7.57
20 | GGGGGCGGAAACACCCCC (((((.(....).))))) | 56.9 | -39.3
21 | GATCATTTGGATGATC ((((((....)))))) | 48.5 | -36.9
22 | GCCTCGCGAAAGCCCGGC (((..((....))..))) | 42.8 | -17.8
23 | GCAAATCCGAAAGGATGC (((..(((....)))))) | 47.8 | -17.5

Row | Sequence | Tm [1] [°C] | folding enthalpy [2] [kcal/mol]
24 | GTGAACGAAAGTTTCAC ((((((....))).))) | 47.9 | -22
25 | GATCTAAGATAGATC ((((((...)))))) | 37.9 | -20.6
26 | GTTGGGGGAAACCCCGAC ((.((((....)))).)) | 56.6 | -24.2
27 | GATCCACGTGTGGATC ((((((....)))))) | 65.9 | -44.5
28 | GATCTCTGCGAGATC ((((((...)))))) | 52.8 | -19.3
29 | GTTTGGGGAAACCCAAAC (((((((....))))))) | 59 | -42.3
30 | GATCCGGGAAACCGGACC (.(((((....))))).) | 44.1 | -13.2
31 | GATCGCTGGTGCGATC ((((((....)))))) | 68.6 | -34.2
32 | GACAGTGGAAACATTGTC ((((.((....)).)))) | 43 | -32.4
33 | GATCCATAATGGATC ((((((...)))))) | 49.6 | -34.8
34 | GCGTCTGTACGC ((((....)))) | 53.3 | -26.2
35 | GCAAAGCGAAAGCCCTGC (((..((....))..))) | 28.5 | -10.3
36 | GCAAACGAAAGTTCGTGC ((((((....)))..))) | 35.6 | -17.3
37 | GCCTTGGGAAACTAGGGC (((.(.(....).).))) | 36.5 | -30.1
38 | GCCTAGGGAAACTTGGGC (((.(.(....).).))) | 36.7 | -28.3
39 | GCATGACGAAAGTCCTGC (((.(((....))).))) | 51 | -34.5
40 | GGCGATGGAAACACCGCC ((((.((....)).)))) | 54 | -51.7
41 | GCCATGCCGAAAGGCGGC (((..(((....)))))) | 59.2 | -18.6
42 | GATCTCCCACGAGATC ((((((....)))))) | 50.5 | -40.3
43 | GCGTCGAAACGC ((((....)))) | 51.3 | -18.4
44 | GCTTTGGGAAACTAAAGC (((((.(....).))))) | 44.3 | -27.4
45 | GGTATGAAAATACC (((((....))))) | 47.5 | -20.9
46 | GATCGCCGGGCGATC ((((((...)))))) | 67.8 | -31.1

Row | Sequence | Tm [1] [°C] | folding enthalpy [2] [kcal/mol]
47 | GGTACCGAAAGGTGGACC ((((((....)))..))) | 37.8 | -17
48 | GCCAAGCGAAAGCTCTGC ((..(((....)))..)) | 31.2 | -11.4
49 | GGCAGGTCGAAAGACGCC (((..(((....)))))) | 53.5 | -24
50 | GATCGCCACAGCGATC ((((((....)))))) | 68.8 | -38.2
51 | GATCCTTTGTAGGATC ((((((....)))))) | 52.6 | -39.7
52 | GTTCTGCCGAAAGGCAAC (((..(((....)))))) | 25.1 | -7.25
53 | GCGACGGGAAACCGTCAC (.(((((....))))).) | 48.7 | -13
54 | GGGCTTCGAAAGAACCC (((.(((....)))))) | 48.6 | -28.9
55 | GCACCCGAAAGGGCCTGC ((((((....)))..))) | 34.5 | -13.4
56 | GATCAGATACCTGATC ((((((....)))))) | 48 | -36.7
57 | GCAGCAGGAAACTGTTGC (((.(((....))).))) | 52.1 | -52.3
58 | GATCACCGCAGTGATC ((((((....)))))) | 59 | -40
59 | GTAAGGGGAAACCCTCAC ((.((((....)))).)) | 30.2 | -13.7
60 | GGGAAGACGAAAGTCCCC (((..(((....)))))) | 45.3 | -19.1
61 | GACGAAGGAAACTTCATC ((.((((....)))).)) | 26.9 | -14.7
62 | CGTCAGAAATGACG (((((....))))) | 51.6 | -24.5
63 | GAGAGTGCGAAAGCACTC (((..(((....)))))) | 64.5 | -7.98
64 | GAGTAACGAAAGTTTCTC (((.(((....))).))) | 40.3 | -30.1
65 | CGTTTTCGGAAACGAACG (((..(((....)))))) | 37 | -12.1
66 | GCTACCGAAAGGTCCAGC ((((((....)))..))) | 29 | -11.4
67 | GCCCTGCGAAAGCCGGGC ((((.((....)).)))) | 69 | -32.9
68 | GAATCACGAAAGTGTTTC (((.(((....))).))) | 41.5 | -24.7
69 | GATCGCCGAGCGATC ((((((...)))))) | 67.3 | -32.5
